The nature of assay [1]: S. cerevisiae growth inhibition in permissive medium (OD615), pilot counter-assay for S. cerevisiae lifespan shortening project, permissive growth control (AID 705;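 active = growth inhibition above 25% in both replicates, a cutoff set 3 SD above the mean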). Particulars: OD615, 24 h, at 10 µM, active compounds read high. An outline of the steps: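 System: S. cerevisiae with engineered DeaD lifespan system. Medium: SC raffinose/galactose permissive medium. Doses: single compound dose of 10 µM, 0.25% DMSO final. Schedule: 24 h exposure, 30 °C. Measured by: OD615 turbidity read. Read-out: growth inhibition.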

Assay [2] is described as follows: S. cerevisiae growth inhibition in restrictive medium, OD615, pilot screen, restrictive growth control, yeast lifespan reduction project (AID 706;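 active = growth inhibition above a set limit, 3 SD over mean compound inhibition, in both replicates, cut at about 43% in these data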). The conditions noted are these: OD615, 48 h, at 10 µM, active compounds read high. An outline of the steps: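 Assay system – genetically modified Saccharomyces cerevisiae, DeaD replicative lifespan assay strain · Medium – CSMM-D glucose medium · Doses – 10 µM compound, 0.25% DMSO · Times – 4 h pre-incubation, 48 h exposure at 30 °C · Signal – optical density at 615 nm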

A short description of assay [3]: doxorubicin toxicity protection in MRP-1 cells – H69AR cells, CellTiter-Glo, duplicate, MRP-1 activator project, pilot screen (AID 807).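 Note: compound pretreatment 18-22 h then 72 h combined with doxorubicin; 0% = doxorubicin alone and 100% = vehicle without doxorubicin.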 Particulars: H69AR viability with doxorubicin, CellTiter-Glo luminescence; at 10 µM; active compounds read high.
The nature of assay [4]: viability of HCT116 without oncogenic beta-catenin – human colon tumor cells, pilot screen (AID 823;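 active = cell viability at or below a set limit in both duplicate runs, the limit being the all-compound median minus 4 SD, cut at about 23% in these data, passing the limit was not always enough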;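 note: 0% = wells killed by 20 µM Hyamine and 100% = untreated DMSO cell wells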). Particulars: HCT116 beta-catenin knockout viability, CellTiter-Glo, 60 h; at 10 µM; active compounds read low. (In general: In ATP-based viability assays light output follows the ATP content of the culture.)
A short description of assay [5]: viability of PTEN-null HCT116 cells – cell-based, HCT116 clonal line, CellTiter-Glo, pilot screen (AID 824;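 active = viability at or below 27.92% in each of two runs, the all-compound median minus 4 SD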;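 note: 0% = 20 µM Hyamine control and 100% = vehicle cell control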). The conditions noted are these: HCT116 PTEN-deleted viability, 60 h, at 10 µM, active compounds read low.
The nature of assay [6]: RAM pathway blockade in budding yeast – dse1pr::URA3 reporter, 5-FOA selection, pilot screen (AID 869;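 active = inhibition over a set limit, the all-compound mean plus 3 SD, in both replicate runs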;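 note: 0% = DMSO wells with no growth and 100% = 10 µM 1-NA-PP1 with full growth; RAM network block rescues cells from 5-FOA so hits raise OD615 growth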). The conditions noted are these: S. cerevisiae dse1pr::URA3 5-FOA growth, OD615, 2 d; at 10 µM; active compounds read high; strain carries analog-sensitive mutant Cbk1 kinase.
Assay [7] is described as follows: RAM signaling pathway blockade in yeast – S. cerevisiae, Pdr1DBD-CYC8 efflux-inhibited sensitized strain, primary screen (AID 1298;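 active = RAM network inhibition above 8.4% in each of two replicates, 3 SD over the compound average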;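 note: 0% = DMSO untreated cells without growth and 100% = 10 µM 1-NA-PP1 full growth; higher means more yeast growth rescued from 5-FOA killing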). Particulars: S. cerevisiae cbk1-as DSE1-URA3 strain, 5-FOA growth OD615, 2 d; at 50 µM; active compounds read high.

Each structure is given as a SMILES string. A number with no mark means an inactive call. Results filed as inconclusive are left out. Calls of active or inactive are those of the source.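 Rule for the calls, unless noted: active = viability increase at or above a cutoff of the median across tested compounds plus 3 SD (cut at about 8.5% in these data, passing the limit was not always enough); inconclusive = some gains above the cutoff, reason not given; inactive = the rest.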

Usually viability stands for a read-out of living cells in per cent, often relative to untreated cells. What is called inhibition is the change of the read-out against control, counted positive when it falls.

Regarding `COC(=O)CN1C(=O)C(O)(CC(=O)c2ccc(Br)cc2)c2ccccc21` (stereo unspecified), the growth inhibition in assay [1] is 5.54%; in assay [2], 11.5%. Further, the viability increase in assay [3] is -2.96%. Also, the viability in assay [4] is 92.4%; in assay [5], 96.6%. For the same molecule, in assay [6], the inhibition is 0.785%. Further, the RAM network inhibition in assay [7] was 3.19%.

Regarding `CCCCC(CC)CNC(=O)c1cccs1` (stereo unspecified), the growth inhibition in assay [1] was 6.58%; in assay [2], 13.6%. Moreover, the viability increase in assay [3] is 0.39%. Also, the viability in assay [4] is 79.2%; in assay [5] it was 85.8%. Further, in assay [6], the inhibition was -0.705%. Further, the RAM network inhibition in assay [7] is -1.28%.

As to `CC(C)Oc1ccc(N2CC(C(=O)Nc3ccc4c(c3)OCO4)CC2=O)cc1` (stereo unspecified), the growth inhibition in assay [1] is -13.3%; in assay [2], -4.22%. In assay [3], the viability increase is -0.37%. Moreover, the viability was 106% in assay [4] and 99.5% in assay [5]. The inhibition in assay [6] is 2.58%. For the same molecule, in assay [7], the RAM network inhibition is 4.96%.

Regarding `COc1ccccc1N1CCN(C(=O)CCc2ccc(S(=O)(=O)NC(C)C)cc2)CC1`, the growth inhibition in assay [1] is -12.7%; in assay [2], -19.8%. Also, the viability increase in assay [3] is -2.97%. For the same molecule, the viability was 97.6% in assay [4] and 102% in assay [5]. The inhibition in assay [6] is 0.85%. Moreover, in assay [7], the RAM network inhibition was 4.61%.

On to `Cc1c(Nc2nc3ccccc3nc2N2CCN(c3ccccc3)CC2)c(=O)n(-c2ccccc2)n1C`, for which the figures for the growth inhibition in assay [1] and in assay [2] were -2.84% and -9.73%, respectively. The viability increase in assay [3] is -4.8%. The values for the viability in assay [4] and in assay [5] were 69% and 70.6%, respectively. Further, in assay [6], the inhibition is 0.73%. In assay [7], the RAM network inhibition was 5.41%.

As to `O=C(CSC1=NS(=O)(=O)c2ccccc21)Nc1ccccc1`, the figures for the growth inhibition in assay [1] and in assay [2] were 56.7% (active) and 96.9% (active), respectively. Also, the viability increase in assay [3] was -2.73%. Besides, the viability in assay [4] is 94.3%; in assay [5], 104%. Further, the inhibition in assay [6] was -0.07%. Further, the RAM network inhibition in assay [7] is -0.47%.

With `Cc1ccc(-n2nnc3c(=O)n(Cc4ccccc4C)cnc32)cc1`, the results for the growth inhibition in assay [1] and in assay [2] were -4.99% and -6.7%, respectively. The viability increase in assay [3] was -0.53%. The values for the viability in assay [4] and in assay [5] were 102% and 100%, respectively. For the same molecule, the inhibition in assay [6] is 2.44%. Further, in assay [7], the RAM network inhibition is 4.84%.

For the molecule `CCOc1cc(-c2cc(N)n[nH]2)cc(OCC)c1OCC`, the growth inhibition is -14.5% in assay [1] and -8.22% in assay [2]. In assay [3], the viability increase was -2.48%. For the same molecule, the values for the viability in assay [4] and in assay [5] were 104% and 91.5%, respectively. Moreover, the inhibition in assay [6] is 0.37%. For the same molecule, the RAM network inhibition in assay [7] was 0.35%.

Take `COc1ccc(N2CCN(Cc3nc4c(c(=O)n(C)c(=O)n4C)n3Cc3cccc(C)c3)CC2)cc1`: the growth inhibition was -11.5% in assay [1] and -24.2% in assay [2]. Further, in assay [3], the viability increase is -3.88%. For the same molecule, the viability is 80.1% in assay [4] and 75.2% in assay [5]. For the same molecule, the inhibition in assay [6] was -0.7%. In addition, the RAM network inhibition in assay [7] is 8.85%.

`CSC(=NS(=O)(=O)c1ccc(C)cc1)SC`: the growth inhibition in assay [1] is -11%; in assay [2] it was -20.2%. The viability increase in assay [3] is -1.03%. Further, the viability in assay [4] was 94.6%; in assay [5], 93.1%. The inhibition in assay [6] is 2.02%. The RAM network inhibition in assay [7] is 4.14%.

With `CCCCCCN=CC1=C(O)C(C(=O)OC)C(C)(C)CC1=O` (stereo unspecified), the figures for the growth inhibition in assay [1] and in assay [2] were -10.1% and -3.98%, respectively. Further, in assay [3], the viability increase was 1.15%. For the same molecule, the viability in assay [4] is 95.1%; in assay [5], 95.3%. The inhibition in assay [6] was 0.93%. Moreover, the RAM network inhibition in assay [7] was 0.11%.

For `Cc1onc(-c2ccccc2Cl)c1C(=O)N1CCCCC1C(=O)O` (stereo unspecified), the growth inhibition in assay [1] was 0.56%; in assay [2] it was -2.38%. For the same molecule, in assay [3], the viability increase was -1.22%. For the same molecule, the figures for the viability in assay [4] and in assay [5] were 96.6% and 98.6%, respectively. Moreover, the inhibition in assay [6] was 0.055%. In addition, the RAM network inhibition in assay [7] was 4.06%.

Turning to `Cc1cc(Nc2ccc(C(C)C)cc2)n2ncnc2n1`, the growth inhibition is -6.6% in assay [1] and 7.39% in assay [2]. The viability increase in assay [3] is -0.35%. The results for the viability in assay [4] and in assay [5] were 95.2% and 85.2%, respectively. In assay [6], the inhibition was 0.465%. Moreover, in assay [7], the RAM network inhibition was 5.75%.

For `O=C(Cn1cnc2c(nnn2-c2ccccc2)c1=O)N1CCC(Cc2ccccc2)CC1`, the growth inhibition in assay [1] is 7.29%; in assay [2] it was 9.16%. Besides, the viability increase in assay [3] is -1.56%. In addition, the values for the viability in assay [4] and in assay [5] were 91.4% and 85.3%, respectively. The inhibition in assay [6] is 2.19%. Also, the RAM network inhibition in assay [7] is 7.33%.

Turning to `CCOC(=O)N1CCN(C(=O)CS(=O)Cc2nc(-c3ccc(C)cc3)oc2C)CC1` (stereo unspecified), the growth inhibition in assay [1] is -5.11%; in assay [2] it was 7.44%. For the same molecule, the viability increase in assay [3] is -1.59%. In addition, the values for the viability in assay [4] and in assay [5] were 89.3% and 92.1%, respectively. The inhibition in assay [6] was 1.68%. Further, the RAM network inhibition in assay [7] was 7.07%.

As for `O=S1(=O)N=C(Nc2ccc(O)c(CN3CCCCC3)c2)c2ccccc21`, the growth inhibition was 5.56% in assay [1] and -0.14% in assay [2]. The viability increase in assay [3] was -3.07%. Also, the viability in assay [4] was 90.8%; in assay [5] it was 97.1%. In assay [6], the inhibition is 2.89%. Further, the RAM network inhibition in assay [7] was 6.37%.

As for `Cc1ccccc1NC(=O)CCn1c(=O)oc2ccccc21`, the figures for the growth inhibition in assay [1] and in assay [2] were -3.42% and -26.5%, respectively. Further, the viability increase in assay [3] is -1.87%. The viability in assay [4] was 101%; in assay [5], 91.3%. In assay [6], the inhibition was 1.54%. Moreover, the RAM network inhibition in assay [7] was 3.96%.

With `O=C(COC(=O)c1ccc(Br)c(S(=O)(=O)N2CCOCC2)c1)NCC1CCCO1` (stereo unspecified), the growth inhibition in assay [1] was -1.59%; in assay [2], -5.15%. Further, in assay [3], the viability increase was -2.27%. Besides, the viability in assay [4] is 100%; in assay [5], 101%. Further, the inhibition in assay [6] was 3.08%. Moreover, the RAM network inhibition in assay [7] was 4.66%.

For the origin of these results see PubChem BioAssay.
